According to ChEMBL document CHEMBL1123933, “Specific dopamine D-1 and DA1 properties of 4-(mono- and -dihydroxyphenyl)-1,2,3,4-tetrahydroisoquinoline and its tetrahydrothieno[2,3-c]pyridine analogue” (1987):
Active and inactive are the calls of the source. No cut-off for these calls is given here.

Experiments:
Rattus norvegicus [1] = organism: Rattus norvegicus; test: Compound was evaluated for the stimulation of rat retinal adenylate cyclase by effect of its alkyl length at 100.0 uM dose; format: functional
In short: (§1)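 Retinal homogenate, […], incubated 20 min at 30 °C. Stopped with SDS/ATP/cAMP plus [3H]cAMP recovery tracer and 2 min at 85 °C. [32P]cAMP isolated by Salomon column chromatography.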

Rattus norvegicus [2] = organism: Rattus norvegicus; test: Compound was evaluated for the stimulation of rat retinal adenylate cyclase by effect of its alkyl length at 0.1 uM dose; format: functional; in short: as §1
Rattus norvegicus [3] = organism: Rattus norvegicus; test: Compound was evaluated for the stimulation of rat retinal adenylate cyclase by effect of its alkyl length at 1.0 uM dose; format: functional; in short: as §1
Rattus norvegicus [4] = organism: Rattus norvegicus; test: Compound was evaluated for the stimulation of rat retinal adenylate cyclase by effect of its alkyl length at 10.0 uM dose; format: functional; in short: as §1
Rattus norvegicus [5] = organism: Rattus norvegicus; test: Compound was evaluated for the stimulation of rat retinal adenylate cyclase at 0.1 uM dose; format: functional; in short: as §1
Rattus norvegicus [6] = organism: Rattus norvegicus; test: Compound was evaluated for the stimulation of rat retinal adenylate cyclase at 10.0 uM dose; format: functional; in short: as §1
Rattus norvegicus [7] = organism: Rattus norvegicus; test: Compound was evaluated for the stimulation of rat retinal adenylate cyclase at 100.0 uM dose; format: functional; in short: as §1
Rattus norvegicus [8] = organism: Rattus norvegicus; test: Compound was evaluated for the stimulation of rat retinal adenylate cyclase at 1.0 uM dose; format: functional; in short: as §1
Canis familiaris = organism: Canis familiaris; test: Compound was evaluated for the stimulation of canine renal artery; Inactive; format: functional, organism-based; settings: Canis lupus familiaris

CN1Cc2ccccc2C(c2ccc(O)c(O)c2)C1 (stereo not given)
Stimulation (Rattus norvegicus [1]): 144.9% | Stimulation (Rattus norvegicus [2]): -1.7% | Stimulation (Rattus norvegicus [3]): 46.5% | Stimulation (Rattus norvegicus [4]): 122.6%

Oc1ccc(C2CNCCc3c2cc(O)c(O)c3Cl)cc1 (stereo not given) [FENOLDOPAM]
Stimulation (Rattus norvegicus [5]): 165.1% | Stimulation (Rattus norvegicus [6]): 201.4% | Stimulation (Rattus norvegicus [7]): 246% | Stimulation (Rattus norvegicus [8]): 176%

Oc1ccc(C2CNCc3ccccc32)cc1O (stereo not given)
Stimulation (Rattus norvegicus [1]): 288.8% | Stimulation (Rattus norvegicus [2]): 11.5% | Stimulation (Rattus norvegicus [5]): 23.6% | Stimulation (Rattus norvegicus [3]): 87.7% | Stimulation (Rattus norvegicus [6]): 152.7% | Stimulation (Rattus norvegicus [7]): 198.8% | Stimulation (Rattus norvegicus [8]): 89.6% | Stimulation (Rattus norvegicus [4]): 188%

Oc1cccc(C2CNCc3ccccc32)c1 (stereo not given)
Activity (Canis familiaris): inactive | Stimulation (Rattus norvegicus [6]): 47% | Stimulation (Rattus norvegicus [7]): 81% | Stimulation (Rattus norvegicus [8]): 21%

CCN1Cc2ccccc2C(c2ccc(O)c(O)c2)C1 (stereo not given)
Stimulation (Rattus norvegicus [1]): 94.1% | Stimulation (Rattus norvegicus [2]): -8.8% | Stimulation (Rattus norvegicus [3]): -1% | Stimulation (Rattus norvegicus [4]): 42.7%

Oc1ccc(C2CNCc3sccc32)cc1O (stereo not given)
Stimulation (Rattus norvegicus [5]): 70.4% | Stimulation (Rattus norvegicus [6]): 188.6% | Stimulation (Rattus norvegicus [7]): 207% | Stimulation (Rattus norvegicus [8]): 160.2%

NCCc1ccc(O)c(O)c1 [DOPAMINE]
Stimulation (Rattus norvegicus [5]): 25.7% | Stimulation (Rattus norvegicus [6]): 209.8% | Stimulation (Rattus norvegicus [7]): 295.3% | Stimulation (Rattus norvegicus [8]): 116.2%

CCCN1Cc2ccccc2C(c2ccc(O)c(O)c2)C1 (stereo not given)
Stimulation (Rattus norvegicus [1]): 46.4% | Stimulation (Rattus norvegicus [3]): -7.7% | Stimulation (Rattus norvegicus [4]): 11.8%
